Measured values pooled from the literature.
Each line is one published result; the experiments were not run side by side.
Target: Mitogen-activated protein kinase kinase kinase 3 (MAP3K3, Homo sapiens, UniProt Q99759)
One construct used (Q99759 1-626): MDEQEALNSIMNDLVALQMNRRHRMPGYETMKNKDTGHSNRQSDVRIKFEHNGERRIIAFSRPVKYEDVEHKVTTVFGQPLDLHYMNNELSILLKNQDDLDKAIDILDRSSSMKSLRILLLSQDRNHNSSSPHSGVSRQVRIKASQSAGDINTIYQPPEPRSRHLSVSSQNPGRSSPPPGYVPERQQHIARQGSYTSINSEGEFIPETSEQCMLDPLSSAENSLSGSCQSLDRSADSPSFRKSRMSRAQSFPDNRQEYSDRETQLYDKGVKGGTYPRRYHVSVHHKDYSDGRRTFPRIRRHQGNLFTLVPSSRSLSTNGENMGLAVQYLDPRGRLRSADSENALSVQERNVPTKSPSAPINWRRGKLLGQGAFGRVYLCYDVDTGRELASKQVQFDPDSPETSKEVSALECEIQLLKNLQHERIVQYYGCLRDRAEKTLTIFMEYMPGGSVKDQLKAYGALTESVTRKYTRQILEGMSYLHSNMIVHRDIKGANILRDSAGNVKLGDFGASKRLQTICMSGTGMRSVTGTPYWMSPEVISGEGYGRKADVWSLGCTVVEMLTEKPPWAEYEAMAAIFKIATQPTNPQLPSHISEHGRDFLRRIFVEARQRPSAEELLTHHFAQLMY

C[C@H]1CC[C@H](n2c3cnccc3c3cnc(Nc4ccc5c(n4)CCN(C(=O)CO)C5)nc32)CC1 gave a remaining binding of 81% (binding, competition with immobilised ligand; 1 µM).
CO[C@@H]1[C@H](N(C)C(=O)c2ccccc2)C[C@H]2O[C@]1(C)n1c3ccccc3c3c4c(c5c6ccccc6n2c5c31)C(=O)NC4 has an inhibition of 86% (enzyme activity, inhibitor; 1 µM).
CN1CCN(C(=O)c2ccc(NC(=O)Nc3ccc(N(C)c4ccnc(Nc5ccc(CS(C)(=O)=O)cc5)n4)cc3)cc2)CC1 gave a remaining binding of 57% (binding, competition with immobilised ligand; 1 µM).
With CC(C)S(=O)(=O)c1ccc2nccc(Nc3ccc4sc(C5CCCC5)nc4c3)c2c1 the activity vs control was 105% (enzyme activity, inhibitor; 1 µM).
The inhibition of C#Cc1cc(-c2cc(Nc3nc(N[C@@H](C)c4ccc(F)cn4)ncc3Cl)n[nH]2)ccc1C=O is reported as 48.8% (enzyme activity, inhibitor; 0.2 µM).
For C1=C/COCc2cc(ccc2OCCN2CCCC2)Nc2nccc(n2)-c2cccc(c2)COC/1, the remaining binding was 53% (binding; 0.1 µM).
For Cc1cc(O)c(-c2ccc([C@@H](C)CN(C)C)cc2)c2c1[nH]c(=O)c1sccc12, the inhibition was 0.395% (enzyme activity, inhibitor; 0.1 µM).
CC#CC(=O)N1CCC[C@H]1c1nc(-c2ccc(C(=O)Nc3ccccn3)cc2)c2c(N)nccn12 has an inhibition of 25% (enzyme activity, inhibitor; 1 µM).
CCCCC(=O)Nc1ccc(-c2ccc3ncn(CCC)c(=O)c3c2)cn1 gave a remaining binding of 100% (binding, competition with immobilised ligand; 0.5 µM).
